Active and inactive are the calls of the source. The calls are words filed in the database; no cut-off is given here.
Columns and labels:
[1] = target: T1, Muscarinic acetylcholine receptor M3 (Homo sapiens, UniProt P20309); assay: Antagonist activity at human muscarinic acetylcholine M3 receptor expressed in CHO cells assessed as inhibition of Ach-induced calcium mobilization by FLIPR analysis; type: functional, cell-based
Outline: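 Calcium mobilization read by standard FLIPR protocol. IC50 in nM, mean of two or more independent assays.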
Target sequence in this assay (P20309 whole entry): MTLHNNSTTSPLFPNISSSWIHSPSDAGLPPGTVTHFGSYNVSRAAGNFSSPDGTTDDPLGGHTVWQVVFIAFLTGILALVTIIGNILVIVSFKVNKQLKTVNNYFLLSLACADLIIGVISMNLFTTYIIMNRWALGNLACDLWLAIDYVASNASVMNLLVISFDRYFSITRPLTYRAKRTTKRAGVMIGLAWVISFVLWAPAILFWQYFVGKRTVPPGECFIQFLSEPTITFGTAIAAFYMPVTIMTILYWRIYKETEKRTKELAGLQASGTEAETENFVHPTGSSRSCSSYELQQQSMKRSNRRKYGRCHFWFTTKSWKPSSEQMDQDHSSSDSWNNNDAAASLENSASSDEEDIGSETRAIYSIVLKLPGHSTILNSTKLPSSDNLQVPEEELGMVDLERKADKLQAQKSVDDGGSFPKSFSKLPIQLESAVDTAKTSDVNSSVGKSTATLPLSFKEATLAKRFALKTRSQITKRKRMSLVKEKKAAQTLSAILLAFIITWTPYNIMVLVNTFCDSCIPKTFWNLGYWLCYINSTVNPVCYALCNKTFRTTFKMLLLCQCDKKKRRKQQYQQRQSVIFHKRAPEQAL

[2] = target: T1, Muscarinic acetylcholine receptor M3; assay: Antagonist potency at human muscarinic acetylcholine M3 receptor expressed in CHO cells assessed as inhibition of Ach-induced calcium mobilization by FLIPR analysis relative to control; type: functional, cell-based; settings: for Kb: read-out: pA2 (converted)
Outline: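 Human M3 receptor in CHO cells, ACh-stimulated calcium mobilization by FLIPR. pA2 derived from the ratio of the ACh EC50 with and without antagonist. Run only where the IC50 was below 10 nM. Values above 11 could not be determined accurately.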
Target sequence in this assay (P20309 whole entry): as above

[3] = tested on: Rattus norvegicus; assay: Oral bioavailability in rat at 2 mg/kg; type: ADME, organism-based; settings: in vivo, BLD = below limit of detection
Outline: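 Rats dosed orally at 2 mg/kg. Percent bioavailability calculated from plasma levels.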

[4] = target: T2, Muscarinic acetylcholine receptor M1 (Homo sapiens, UniProt P11229); assay: Displacement of [3H]-N-methyl scopolamine from muscarinic acetylcholine M1 receptor expressed in CHO cell membrane; type: cell membranes
T2 sequence (P11229 whole entry): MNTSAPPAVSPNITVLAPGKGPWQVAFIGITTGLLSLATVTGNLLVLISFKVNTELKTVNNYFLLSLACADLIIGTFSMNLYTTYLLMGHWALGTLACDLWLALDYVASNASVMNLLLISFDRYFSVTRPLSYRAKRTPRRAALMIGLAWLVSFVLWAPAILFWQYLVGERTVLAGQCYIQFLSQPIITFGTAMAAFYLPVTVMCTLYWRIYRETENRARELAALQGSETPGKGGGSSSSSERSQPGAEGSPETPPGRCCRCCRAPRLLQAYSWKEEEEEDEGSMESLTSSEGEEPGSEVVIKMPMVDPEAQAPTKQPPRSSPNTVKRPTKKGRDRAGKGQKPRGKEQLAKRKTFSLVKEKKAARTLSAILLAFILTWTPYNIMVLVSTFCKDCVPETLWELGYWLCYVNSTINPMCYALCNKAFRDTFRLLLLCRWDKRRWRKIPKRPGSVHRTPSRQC
Outline: (§1)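 Membranes from CHO cells, SPA-format radioligand binding against 0.5 nM [3H]-N-methyl scopolamine. Values are the mean of three independent assays.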

[5] = Plasma clearance in rat at 1 mg/kg, iv; type: ADME, organism-based; set-up: dose 1 mg/kg, route intravenous
Outline: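 Rats dosed iv at 1 mg/kg. Systemic plasma clearance in ml/min/kg.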

[6] = target: T3, Muscarinic acetylcholine receptor M2 (Homo sapiens, UniProt P08172); assay: Displacement of [3H]-N-methyl scopolamine from muscarinic acetylcholine M2 receptor expressed in CHO cell membrane; type: cell membranes; outline: as §1
T3 sequence (P08172 whole entry): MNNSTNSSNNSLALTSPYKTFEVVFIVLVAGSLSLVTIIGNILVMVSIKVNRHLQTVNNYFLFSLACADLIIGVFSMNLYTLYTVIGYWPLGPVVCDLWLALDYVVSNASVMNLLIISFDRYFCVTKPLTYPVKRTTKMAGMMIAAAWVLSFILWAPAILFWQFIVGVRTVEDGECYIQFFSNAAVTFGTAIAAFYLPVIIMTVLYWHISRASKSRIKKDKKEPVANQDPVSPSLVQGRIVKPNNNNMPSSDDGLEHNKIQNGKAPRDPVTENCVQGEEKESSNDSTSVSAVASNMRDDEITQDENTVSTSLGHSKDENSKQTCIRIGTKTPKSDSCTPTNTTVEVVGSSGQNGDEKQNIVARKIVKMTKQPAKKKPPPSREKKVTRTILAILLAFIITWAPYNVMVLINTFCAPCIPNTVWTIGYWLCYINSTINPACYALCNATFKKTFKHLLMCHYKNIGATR

[7] = target: T1, Muscarinic acetylcholine receptor M3; assay: Displacement of [3H]-N-methyl scopolamine from muscarinic acetylcholine M3 receptor expressed in CHO cell membrane; type: cell membranes; outline: as §1
Target sequence in this assay (P20309 whole entry): as the sequence (P20309 whole entry) above

[8] = tested on: Mus musculus; assay: Antagonist potency at muscarinic acetylcholine M3 receptor in intranasally dosed mouse assessed as inhibition of Mch-induced bronchoconstriction; type: functional
Outline: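 Conscious mice challenged with methacholine to induce bronchoconstriction. ED50 expressed as µg per mouse, n = 1.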

[9] = tested on: Mus musculus; assay: Bronchoprotective activity in mouse against methacholine-induced bronchoconstriction assessed as time duration of bronchoprotection at 0.05 ug administered intranasally; type: functional
Outline: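 Conscious mice, methacholine-induced bronchoconstriction. Duration of bronchoprotection taken as the time to 50% loss of maximum protection.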

[10] = target: T1, Muscarinic acetylcholine receptor M3
Target sequence in this assay (P20309 whole entry, looked up): as the sequence (P20309 whole entry) above

Structure (SMILES) | IC50 [1] [nM] | Kb [2] [nM] | further results
C[N+]1(CC2CCCCC2)[C@@H]2CC[C@H]1C[C@@H](CC(C#N)(c1ccccc1)c1ccccc1)C2 (mixture of isomers) | 89.6 |  | 
C[N@+]1(CCOCc2ccccc2)C2CCC1C[C@@H](CC(C#N)(c1ccccc1)c1ccccc1)C2 | < 10 | < 0.01 | 
C=CCCCC[N@+]1(C)C2CCC1C[C@H](CC(C#N)(c1ccccc1)c1ccccc1)C2.[Br-] |  |  | F [3]: BLD; Ki [4]: 0.12 nM; clearance [5]: 125 mL/min/kg; Ki [6]: 0.1 nM; Ki [7]: 0.16 nM; pA2 ([2]; cho): > 11; ED50 [8]: 0.02 µg; Time [9]: >96 h
C[N@+]1(CCCOc2ccccc2)C2CCC1C[C@@H](CC(C#N)(c1ccccc1)c1ccccc1)C2 | < 10 | < 0.01 | 
C[N@+]1(CC2CC2)C2CCC1C[C@H](CC(C#N)(c1ccccc1)c1ccccc1)C2 | 26.3 |  | 
CC[N+]1(C)[C@@H]2CC[C@H]1C[C@@H](CC(C#N)(c1ccccc1)c1ccccc1)C2 (mixture of isomers) | < 10 | 0.0501 | 
COCCOCC[N+]1(C)[C@@H]2CC[C@H]1C[C@@H](CC(C#N)(c1ccccc1)c1ccccc1)C2 (mixture of isomers) | < 10 | 0.631 | 
C=CCCCC[N@+]1(C)C2CCC1C[C@H](CC(C#N)(c1ccccc1)c1ccccc1)C2 [listing 1 of 2 here] | < 10 | < 0.01 | 
CCCCCCCCCCCC[N+]1(C)[C@@H]2CC[C@H]1C[C@H](CC(C#N)(c1ccccc1)c1ccccc1)C2 (mixture of isomers) | 64 |  | 
C[N@+]1(CCCc2ccccc2)C2CCC1C[C@@H](CC(C#N)(c1ccccc1)c1ccccc1)C2 | < 10 | < 0.01 | 
C=CCCCC[N+]1(C)[C@@H]2CC[C@H]1C[C@@H](CC(C#N)(c1ccccc1)c1ccccc1)C2 (mixture of isomers) | 85.2 |  | 
CCCC[N@+]1(C)C2CCC1C[C@H](CC(C#N)(c1ccccc1)c1ccccc1)C2 | < 10 | < 0.01 | 
COCC[N+]1(C)[C@@H]2CC[C@H]1C[C@@H](CC(C#N)(c1ccccc1)c1ccccc1)C2 (mixture of isomers) | < 10 | 0.501 | 
CCCCCCCC[N@+]1(C)C2CCC1C[C@H](CC(C#N)(c1ccccc1)c1ccccc1)C2 | < 10 | 0.0794 | 
CCC[N+]1(C)[C@@H]2CC[C@H]1C[C@@H](CC(C#N)(c1ccccc1)c1ccccc1)C2 (mixture of isomers) | < 10 | 0.0501 | 
C[N+]1(CC2CC2)[C@@H]2CC[C@H]1C[C@@H](CC(C#N)(c1ccccc1)c1ccccc1)C2 (mixture of isomers) | < 10 | 0.0501 | 
C[N@+]1(CCCOCc2ccccc2)C2CCC1C[C@@H](CC(C#N)(c1ccccc1)c1ccccc1)C2 | < 10 | 0.0398 | 
C[N@+]1(CC2CC2)C2CCC1C[C@@H](CC(C#N)(c1ccccc1)c1ccccc1)C2 | < 10 | 0.0251 | 
C[N@+]1(CCOc2ccccc2)C2CCC1C[C@@H](CC(C#N)(c1ccccc1)c1ccccc1)C2 | < 10 | < 0.01 | 
C[N+]1(CCO)[C@@H]2CC[C@H]1C[C@@H](CC(C#N)(c1ccccc1)c1ccccc1)C2 (mixture of isomers) | < 10 | 0.158 | 
CCCCCC[N@+]1(C)C2CCC1C[C@H](CC(C#N)(c1ccccc1)c1ccccc1)C2 | < 10 | < 0.01 | 
C=CC[N+]1(C)[C@@H]2CC[C@H]1C[C@@H](CC(C#N)(c1ccccc1)c1ccccc1)C2 (mixture of isomers) | < 10 | 1.26 | 
C=CCCCC[N@+]1(C)C2CCC1C[C@@H](CC(C#N)(c1ccccc1)c1ccccc1)C2 | 32 |  | 
C[N+]1(CCCC#N)[C@@H]2CC[C@H]1C[C@@H](CC(C#N)(c1ccccc1)c1ccccc1)C2 (mixture of isomers) | < 10 | 0.158 | 
C[N+]1(CCC2CCCCC2)[C@@H]2CC[C@H]1C[C@@H](CC(C#N)(c1ccccc1)c1ccccc1)C2 (mixture of isomers) | 109 |  | 
C[N+]1(Cc2ccccc2)[C@@H]2CC[C@H]1C[C@@H](CC(C#N)(c1ccccc1)c1ccccc1)C2 (mixture of isomers) | 318 |  | 
C=CCCCC[N@+]1(C)C2CCC1C[C@H](CC(C#N)(c1ccccc1)c1ccccc1)C2 [listing 2 of 2 here] |  |  | pA2 [10]: Active

From ChEMBL document CHEMBL2021865, “Design, synthesis and structure-activity relationship of N-substituted tropane muscarinic acetylcholine receptor antagonists” (Bioorg Med Chem Lett, 2012)
